Experiment [1] concerns HeLa. The experiment is described as follows: Antiproliferative activity against human HeLa cells after 48 hrs by MTT assay. Format: functional, cell-based. Background: Tetrazolium assays rely on reduction of a dye to a coloured formazan, in cell work by metabolically active cells.
The test system of experiment [2] is HT-29. The experiment is described as follows: Antiproliferative activity against human HT-29 cells after 48 hrs by MTT assay. Format: functional, cell-based. The settings on record: HT-29, 48 h.
Experiment [3] has as its system K562. The experiment in a line: Antiproliferative activity against human K562 cells after 48 hrs by MTT assay. Format: functional, cell-based. The settings on record: K562, 48 h.
Experiment [4] in a line: Antiproliferative activity against human HCC1428 cells after 48 hrs by MTT assay. The settings on record: HCC1428, 48 h. The experiment is classed as functional, cell-based.
For experiment [5], the species on record is Homo sapiens. The experiment in a line: Inhibition of alpha-tubulin polymerization in human HCC1428 cells at 6 to 10 uM after 24 hrs by confocal microscopic method. Format: cell-based. In short, it runs like this:
(§1)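 HCC1428 cells grown on glass coverslips and treated 24 h; 1 µM vincristine and DMSO as controls. Fixed in cold methanol/acetone (1:1) 5 min, then blocked 20 min in 3% goat serum with 0.1% Triton X-100. Stained with mouse anti-α-tubulin and a FITC secondary, DAPI 4 µg/mL 15 min. Imaged by confocal microscopy; three independent experiments.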

For experiment [6], the species on record is Homo sapiens. The experiment in a line: Inhibition of alpha-tubulin polymerization in human HCC1428 cells at 3 uM after 24 hrs by confocal microscopic method. Format: cell-based. In short, it runs like this: as §1
The test system of experiment [7] is PC-3. The experiment is described as follows: Antiproliferative activity against paclitaxel-resistant human PC3 cells after 48 hrs by MTT assay. The experiment is classed as functional, cell-based. The settings on record: PC-3, 48 h.
Experiment [8] is filed under the species Bos taurus. The experiment is described as follows: Inhibition of bovine brain tubulin polymerization at 5 uM measured every 1 min for 1 hr by spectrophotometric method. An outline of the steps: (§2)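 Bovine brain tubulin (>97% pure) in G-PEM buffer (80 mM PIPES, 0.5 mM EGTA, 1.0 mM GTP, pH 6.9) with 0.1% DMSO, set up at 4 °C with or without compound, using a commercial HTS kit. Vincristine and taxol at 5 µM as controls. Polymerization followed by A340 every 1 min for 1 h at 37 °C.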

Experiment [9] is described as follows: Cell cycle arrest in human HCC1428 cells assessed as accumulation at G2/M phase at 6 uM after 24 hrs by propidium iodide staining based flow cytometry (reference value: […]%). The experiment is classed as functional.
In experiment [10] the test system is HCC1428. The experiment is described as follows: Cell cycle arrest in human HCC1428 cells assessed as accumulation at G2/M phase after 24 hrs by propidium iodide staining based flow cytometry. Format: functional. (A flow cytometer gives signals particle by particle.)
A short description of experiment [11]: Cell cycle arrest in human HCC1428 cells assessed as accumulation at G1 phase at 6 uM after 24 hrs by propidium iodide staining based flow cytometry (reference value: 62.61%). Format: functional.
For experiment [12], the species on record is Homo sapiens. The experiment in a line: Inhibition of alpha-tubulin polymerization in human HCC1428 cells at 3 to 6 uM after 24 hrs by confocal microscopic method. Format: cell-based. An outline of the steps: as §1
Experiment [13] has as its system HCC1428. The experiment in a line: Antiproliferative activity against human HCC1428 cells at 2 to 4 uM […] by RTCA. The experiment is classed as functional, cell-based. In short, it runs like this: (§3)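 Real-time impedance (xCELLigence RTCA DP) monitoring of HCC1428 cells plated at 2000 cells/well in E-plate 16. Cells kept in RPMI-1640 with 2% FBS at 37 °C, 5% CO2 throughout. Growth curves recorded over 84 h of compound exposure. Representative of three independent experiments.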

Experiment [14] in a line: Cell cycle arrest in human HCC1428 cells assessed as accumulation at S phase at 3 uM after 24 hrs by propidium iodide staining based flow cytometry (reference value: 24.46%). Format: functional.
The nature of experiment [15]: Cell cycle arrest in human HCC1428 cells assessed as accumulation at G2/M phase at 3 uM after 24 hrs by propidium iodide staining based flow cytometry (reference value: […]%). Format: functional.
The species named for experiment [16] is Bos taurus. The experiment is described as follows: Inhibition of bovine brain tubulin polymerization at 5 to 10 uM measured every 1 min for 1 hr by spectrophotometric method. An outline of the steps:
as §2

Experiment [17] is described as follows: Cell cycle arrest in human HCC1428 cells assessed as accumulation at G1 phase at 3 uM after 24 hrs by propidium iodide staining based flow cytometry (reference value: 62.61%). The experiment is classed as functional.
A short description of experiment [18]: Cell cycle arrest in human HCC1428 cells assessed as accumulation at S phase at 6 uM after 24 hrs by propidium iodide staining based flow cytometry (reference value: 24.46%). Format: functional.
The species named for experiment [19] is Homo sapiens. The experiment is described as follows: Inhibition of alpha-tubulin polymerization in human HCC1428 cells at 1 uM after 24 hrs by confocal microscopic method. Format: cell-based. An outline of the steps: as §1
The nature of experiment [20]: Cell cycle arrest in human HCC1428 cells assessed as accumulation at G2/M phase at 1 uM after 24 hrs by propidium iodide staining based flow cytometry (reference value: […]%). Format: functional.
For experiment [21], the system named is HCC1428. The experiment is described as follows: Antiproliferative activity against human HCC1428 cells at 1 uM […] by RTCA. The experiment is classed as functional, cell-based. An outline of the steps:
as §3

A short description of experiment [22]: Cell cycle arrest in human HCC1428 cells assessed as accumulation at G1 phase at 1 uM after 24 hrs by propidium iodide staining based flow cytometry (reference value: 62.61%). Format: functional.
Experiment [23] can be described thus: Cell cycle arrest in human HCC1428 cells assessed as accumulation at S phase at 1 uM after 24 hrs by propidium iodide staining based flow cytometry (reference value: 24.46%). The experiment is classed as functional.

Where a name gives a salt, the structure may show the parent alone. Calls of active or inactive are those of the source. The rule behind the calls is not given here.

As usually defined, the IC50 is the concentration at which inhibition is half-maximal. The low end stands for higher potency, the high end for lower potency. Take `Oc1ccc2cc1Oc1ccc(cc1)CCc1cccc(O)c1Oc1ccc(cc1O)CC2`: the IC50 in experiment [1] was 27.4 µM; in experiment [2], 17 µM; in experiment [3], 24.9 µM; in experiment [4], 19.5 µM.
For `Oc1ccc2cc1Oc1ccc(cc1)CCc1ccc(O)c(c1)Oc1ccc(cc1O)CC2`, in that order: 29.4 µM, 14.8 µM, 15.6 µM and 20.1 µM.
For `Oc1ccc2cc1Oc1ccc(cc1)CCc1cc(O)c(c(O)c1)Oc1cccc(c1)CC2`, in that order: 28.3 µM, 20.1 µM, 29.9 µM and 25.2 µM.
The like results for `Oc1ccc2cc1Oc1ccc(cc1)CCc1ccc(O)c(c1)Oc1ccc(cc1)CC2` were, in that order, 22.7 µM, 11.5 µM, 10.2 µM and 15.3 µM.
Regarding `Oc1ccc2c(c1)CCc1ccc(O)c(c1)Oc1ccc(cc1O)CCc1cccc(O)c1O2`, the IC50 stood at 26.8 µM in experiment [1], 15.9 µM in experiment [2], 25.3 µM in experiment [3] and 22 µM in experiment [4].
For `Oc1ccc2cc1Oc1ccc(cc1)/C=C\c1cccc(O)c1Oc1ccccc1CC2`, in that order: 21.9 µM, 9.6 µM, 19.2 µM and 17.1 µM.
For `Oc1cc2ccc1Oc1ccc(cc1)CCc1cccc(O)c1Oc1cccc(c1)CC2`, in that order: 15.8 µM, 11.6 µM, 6.06 µM and 7.69 µM.
On to `Oc1ccc2cc1Oc1ccc(cc1)CCc1ccc(O)c(c1)Oc1cccc(c1)CC2`, for which the IC50 in [1] was 11.7 µM; in experiment [2], 7.98 µM; in experiment [3], 7.02 µM; in experiment [4], 10.7 µM; in experiment [7], 13.4 µM. Besides, the inhibition entry in [5] was “Active”. In addition, the inhibition entry in experiment [6] is “inactive”.
For `CC(=O)O[C@H]1C(=O)[C@@]2(C)[C@H]([C@H](OC(=O)c3ccccc3)[C@]3(O)C[C@H](OC(=O)[C@H](O)[C@@H](NC(=O)c4ccccc4)c4ccccc4)C(C)=C1C3(C)C)[C@]1(OC(C)=O)CO[C@@H]1C[C@@H]2O`, the inhibition result in experiment [8] was “inactive”.
As for `Oc1cc2ccc1Oc1cccc(c1)CCc1ccc(O)c(c1)Oc1ccc(cc1)CC2`, the IC50 in [1] turned out to be 18.9 µM; in [2], 12.7 µM; in experiment [3], 15.7 µM; in [4] it was 22.4 µM.
Turning to `COc1cccc2c1C(=O)c1c(O)c3c(c(O)c1C2=O)C[C@@](O)(C(=O)CO)C[C@@H]3O[C@H]1C[C@H](N)[C@H](O)[C@H](C)O1` [DOXORUBICIN HYDROCHLORIDE], the IC50 in experiment [1] came to 1.23 µM; in experiment [2], 1.76 µM; in experiment [3], 0.57 µM; in experiment [4], 1.77 µM; in experiment [7] it was 16.9 µM.
Take `COc1cccc2c1Oc1cc(O)c(O)cc1CCc1ccc(O)c(c1)Oc1ccc(cc1)CC2`: the 50% inhibitory concentration (IC50) in [1] amounted to 2.61 µM; in experiment [2], 1.98 µM; in experiment [3], 1.74 µM; in experiment [4] it was 1.51 µM; in experiment [7] it was 5.51 µM. Also, the Activity in experiment [9] was 85.34%; in experiment [10], “Dose-dependent effect”; in experiment [11], 3.54%; in experiment [14], 23.66%; in [15] it was 37.7%; in experiment [17] it was 38.6%. In experiment [18], the Activity is listed as 11.12%. Besides, the inhibition result in experiment [12] and in experiment [16] was “Active” in each case. In addition, the outcome in experiment [13] was Active.
On to `Oc1cc2c(cc1O)Oc1c(O)cccc1CCc1ccc(cc1)Oc1cc(ccc1O)CC2`, for which the IC50 is 10.4 µM in [1]; 7.51 µM in [2]; 6.16 µM in [3]; 8.46 µM in experiment [4]; 7.7 µM in experiment [7].
As for `Oc1ccc2cc1Oc1ccc(cc1)CCc1cccc(O)c1Oc1ccccc1CC2`, the IC50 in [1] amounted to 21.5 µM; in experiment [2] it was 12.4 µM; in experiment [3], 21.6 µM; in [4], 19 µM.
Consider `CC[C@]1(O)C[C@H]2CN(CCc3c([nH]c4ccccc34)[C@@](C(=O)OC)(c3cc4c(cc3OC)N(C=O)[C@H]3[C@@](O)(C(=O)OC)[C@H](OC(C)=O)[C@]5(CC)C=CCN6CC[C@]43[C@@H]65)C2)C1` [VINCRISTINE], for which the inhibition entry in experiment [19] and in experiment [8] was “Active” throughout. The Activity in experiment [20] is reported as 88.89%; in experiment [22], 4.15%; in experiment [23] it was 6.96%. Also, in experiment [21], the result was Active.
For the compound `Oc1ccc2cc1Oc1ccc(cc1)CCc1cccc(O)c1Oc1ccc(cc1)CC2`, the IC50 in experiment [1] turned out to be 10.5 µM; in experiment [2] it was 7.57 µM; in [3] it was 8.52 µM; in experiment [4], 9.25 µM; in experiment [7], 10.9 µM.
`Oc1ccc2cc1Oc1cccc(c1)CCc1ccc(O)c(c1)Oc1ccc(cc1O)CC2`: the IC50 turned out to be 19.5 µM in experiment [1], 12.4 µM in [2], 10.9 µM in [3] and 19.5 µM in experiment [4].
For `Oc1ccc2c(c1)CCc1ccc(O)c(c1)Oc1ccc(cc1)CCc1cccc(O)c1O2`, the IC50 came to 15.9 µM in experiment [1], 7.98 µM in [2], 14.1 µM in [3] and 10.8 µM in experiment [4].
